ChEMBL document CHEMBL4715734, “Discovery of the Potent and Selective M1 PAM-Agonist N-[(3R,4S)-3-Hydroxytetrahydro-2H-pyran-4-yl]-5-methyl-4-[4-(1,3-thiazol-4-yl)benzyl]pyridine-2-carboxamide (PF-06767832): Evaluation of Efficacy and Cholinergic Side Effects” (J Med Chem, 2016)

Columns and labels:
[1] = fCmax in dog at 3 mg/kg, po using spray-dried dispersion formulation; format: ADME, organism-based, Canis lupus familiaris; settings: in vivo
[2] = fAUC (0 to 24 hrs) in dog at 5 mg/kg, po using spray-dried dispersion formulation; format: ADME, organism-based, Canis lupus familiaris; settings: in vivo
[3] = Toxicity in female rat assessed as increase in food intake at 15 mg/kg, po administered for 14 days; format: organism-based; settings: in vivo, 336 h, time 14 day
Procedure, shortened: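 Two-week repeat-dose toxicity study in rats. Oral dosing in 0.5% methylcellulose at 3, 10, 30 (males)/15 (females) mg/kg, N=4/sex/dose. Food intake, body weight gain and histopathology were assessed.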

[4] = Toxicity in dog assessed as emesis at 5 mg/kg, po using spray-dried dispersion formulation; format: organism-based, Canis lupus familiaris; settings: in vivo
Procedure, shortened: (§1)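 Dogs received single escalating oral doses as a spray-dried dispersion (10% drug loading with HPMCAS-M). The dispersion was suspended in 0.5 wt% methylcellulose/0.5 wt% HPMCAS in 20 mM tris buffer, pH 7.4. One dog per sex per dose was used, and clinical signs were recorded.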

[5] = target: T1, Muscarinic acetylcholine receptor M1 (Homo sapiens) (UniProt P11229); assay: Binding affinity to muscarinic M1 receptor (unknown origin) assessed as recruitment of beta-arrestin by measuring binding constant by Path Hunter assay; format: cell-based; settings: CHO, filed as positive allosteric modulator
T1 sequence (whole entry): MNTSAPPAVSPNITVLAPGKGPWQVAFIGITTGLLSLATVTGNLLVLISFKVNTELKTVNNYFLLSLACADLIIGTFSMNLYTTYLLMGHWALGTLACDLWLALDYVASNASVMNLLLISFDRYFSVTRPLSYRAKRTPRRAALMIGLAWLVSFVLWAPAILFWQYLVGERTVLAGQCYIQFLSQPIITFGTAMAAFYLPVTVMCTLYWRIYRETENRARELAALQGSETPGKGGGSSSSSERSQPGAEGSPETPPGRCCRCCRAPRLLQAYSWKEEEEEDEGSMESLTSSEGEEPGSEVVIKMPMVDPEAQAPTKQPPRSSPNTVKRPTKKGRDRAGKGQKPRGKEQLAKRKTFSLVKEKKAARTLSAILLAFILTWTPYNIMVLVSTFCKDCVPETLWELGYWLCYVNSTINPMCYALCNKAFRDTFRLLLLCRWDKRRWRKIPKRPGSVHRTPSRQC

[6] = target: cGMP-dependent 3',5'-cyclic phosphodiesterase (Homo sapiens, UniProt O00408); assay: Inhibition of PDE2A (unknown origin)
Sequence of cGMP-dependent 3',5'-cyclic phosphodiesterase (O00408 whole entry): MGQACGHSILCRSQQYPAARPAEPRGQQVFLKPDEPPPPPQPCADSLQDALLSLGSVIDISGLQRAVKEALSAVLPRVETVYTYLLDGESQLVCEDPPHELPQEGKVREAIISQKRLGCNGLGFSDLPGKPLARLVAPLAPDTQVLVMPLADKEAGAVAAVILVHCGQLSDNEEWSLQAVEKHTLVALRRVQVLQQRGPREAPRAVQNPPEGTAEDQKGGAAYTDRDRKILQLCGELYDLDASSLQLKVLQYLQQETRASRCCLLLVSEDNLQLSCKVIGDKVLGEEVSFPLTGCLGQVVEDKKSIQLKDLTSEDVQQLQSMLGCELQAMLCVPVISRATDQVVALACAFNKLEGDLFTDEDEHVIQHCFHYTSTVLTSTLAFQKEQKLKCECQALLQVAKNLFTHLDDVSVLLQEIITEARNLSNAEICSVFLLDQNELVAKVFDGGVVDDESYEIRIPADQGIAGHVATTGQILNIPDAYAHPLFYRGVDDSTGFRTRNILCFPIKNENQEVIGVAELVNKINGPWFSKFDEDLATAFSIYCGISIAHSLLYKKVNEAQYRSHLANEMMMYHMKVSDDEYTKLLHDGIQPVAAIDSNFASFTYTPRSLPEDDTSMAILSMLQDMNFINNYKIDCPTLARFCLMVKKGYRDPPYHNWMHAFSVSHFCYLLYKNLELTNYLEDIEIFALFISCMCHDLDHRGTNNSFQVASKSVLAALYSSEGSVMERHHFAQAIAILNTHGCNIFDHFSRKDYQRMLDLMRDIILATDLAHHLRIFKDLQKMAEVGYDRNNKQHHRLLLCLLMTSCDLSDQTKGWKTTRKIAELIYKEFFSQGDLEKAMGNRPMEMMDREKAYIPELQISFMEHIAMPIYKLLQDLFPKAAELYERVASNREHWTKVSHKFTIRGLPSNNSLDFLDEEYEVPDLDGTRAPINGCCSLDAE

[7] = In vivo positive allosteric modulation of muscarinic M1 receptor in CD1 mouse assessed as increase in ACh-induced IP-1 levels in […] tissue at 10 mg/kg, sc measured after 2 hrs by HTRF assay relative to baseline; format: functional
Procedure, shortened: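 Given sc as a solution in 5/15/80 DMSO/Solutol/water. Striatal IP1 was read 2 h after dosing and expressed as fold increase over baseline. Compound levels were measured in striatal tissue at 2 h (N=5/dose). Each animal's fold increase was plotted against its unbound brain concentration.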

[8] = Toxicity in dog assessed as salivation at 3 mg/kg, po using spray-dried dispersion formulation; format: organism-based, Canis lupus familiaris; settings: in vivo
[9] = Unbound brain concentration in […] in Sprague-Dawley rat model at 3.2 mg/kg, sc measured after 1.67 hrs; format: ADME, organism-based; settings: in vivo
Procedure, shortened: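 Randomly selected animals (N=2/dose) at the end of the rat PPI study, T = 1.67 h. Dosed subcutaneously as a suspension in 0.5% methylcellulose in water. Plasma and brain concentrations were averaged.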

[10] = Toxicity in dog assessed as induction of loose stool at 3 mg/kg, po using spray-dried dispersion formulation; format: organism-based, Canis lupus familiaris; settings: in vivo
[11] = Unbound brain concentration in amphetamine-induced C57BL/6J mouse model of hyperlocomotion at 3.2 mg/kg, sc measured after 1 hr; format: ADME, organism-based; settings: in vivo
Procedure, shortened: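 Satellite PK animals from the mouse aLMA study, N=2/dose. Dosed subcutaneously with a solution in 5/15/80 DMSO/Solutol/water. Plasma and brain were sampled at T = 1 h.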

[12] = Toxicity in male Beagle dog assessed as increase in maximum systolic left ventricular pressure at 1 mg/kg, po observed upto 9 hrs post last dose by telemetry; format: organism-based, Canis lupus familiaris; settings: in vivo
Procedure, shortened: (§2)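 Crossover telemetry study in dogs at three oral doses (0.3, 1 and 3 mg/kg), N=4. Endpoints were blood pressure, maximum systolic left ventricular pressure, LV +dP/dt max, activity, heart rate, and RR, QT and QTc intervals, followed up to 9 h post dose.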

[13] = test system: MDR1 (P-gp); assay: Efflux ratio of permeability across basolateral to apical side over apical to basolateral side in dog MDCK-MDR1 cells; format: ADME, cell-based, Canis lupus familiaris
[14] = Unbound brain concentration in scopolamine-induced Wistar rat model at 1 mg/kg, po measured after 1 hr; format: ADME, organism-based; settings: in vivo
[15] = Toxicity in male rat assessed as increase in body weight at 30 mg/kg, po administered for 14 days; settings: in vivo, 336 h
[16] = Unbound brain concentration in CD-1 mouse at 3.2 mg/kg, sc measured after 2 hrs by LC-MS/MS analysis; format: ADME, organism-based; settings: in vivo
[17] = Clearance in dog at 0.1 mg/kg, iv administered as single bolus dose; format: ADME, organism-based, Canis lupus familiaris; settings: in vivo
[18] = Ratio of fAUC in brain to plasma of scopolamine-induced Wistar rat model at 0.1 mg/kg, po measured after 1 hr; format: ADME, organism-based; settings: brain and plasma, read-out: Ratio AUC
[19] = target: T2, Muscarinic acetylcholine receptor M4 (Homo sapiens, UniProt P08173); assay: Positive allosteric modulation of human recombinant muscarinic M4 receptor stably expressed in HEK cells assessed as increase in ACh-induced cAMP accumulation up to 10 uM measured after 10 mins by GloSensor cAMP Assay; format: cell-based
T2 sequence (P08173 whole entry): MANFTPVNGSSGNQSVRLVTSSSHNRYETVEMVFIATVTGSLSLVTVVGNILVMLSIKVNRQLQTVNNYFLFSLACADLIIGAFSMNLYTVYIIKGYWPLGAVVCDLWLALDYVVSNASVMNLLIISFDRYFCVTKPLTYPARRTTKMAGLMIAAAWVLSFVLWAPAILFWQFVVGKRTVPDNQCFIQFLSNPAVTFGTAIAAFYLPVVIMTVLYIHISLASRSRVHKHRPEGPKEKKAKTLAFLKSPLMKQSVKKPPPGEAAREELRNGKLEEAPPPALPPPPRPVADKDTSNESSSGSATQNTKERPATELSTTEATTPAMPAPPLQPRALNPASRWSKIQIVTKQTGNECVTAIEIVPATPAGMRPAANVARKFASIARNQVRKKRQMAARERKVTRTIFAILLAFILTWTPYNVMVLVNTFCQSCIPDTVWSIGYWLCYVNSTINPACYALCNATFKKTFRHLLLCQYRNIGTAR

[20] = Toxicity in dog assessed as salivation at 5 mg/kg, po using spray-dried dispersion formulation; format: organism-based, Canis lupus familiaris; settings: in vivo
[21] = target: T1, Muscarinic acetylcholine receptor M1 (Homo sapiens); assay: Binding affinity to muscarinic M1 receptor (unknown origin) assessed as recruitment of beta-arrestin by Path Hunter assay; format: cell-based; settings: CHO, filed as positive allosteric modulator
[22] = Toxicity in dog assessed as emesis at 3 mg/kg, po using spray-dried dispersion formulation; format: organism-based, Canis lupus familiaris; settings: in vivo; procedure, shortened: as §1
[23] = Toxicity in male Beagle dog assessed as decrease in QT interval at 3 mg/kg, po administered as single dose observed upto 9 hrs post last dose by telemetry; format: organism-based, Canis lupus familiaris; settings: in vivo; procedure, shortened: as §2

- fCmax [1]: 568 nM
- fAUC [2]: 5.861 µM·h
- Kb [5]: 5 µM
- IC50 [6]: 3.09 µM
- Drug uptake(free) [9]: 44.4 nM
- Drug uptake(free) [11]: 85.2 nM
- efflux ratio [13]: 1.3
- Drug uptake(free) [14]: 6.7 nM
- Drug uptake(free) [16]: 52.8 nM
- clearance [17]: 2.73 mL/min/kg
- Kp uu at 1 h [18]: 0.34
- Activity [19]: Not Active
- Ka [21]: 20 µM
Structure (SMILES): Cc1cnc(C(=O)N[C@H]2CCOC[C@@H]2O)cc1Cc1ccc(-c2cscn2)cc1
- Activity [3]: Non-Toxic
- Activity [4]: Toxic
- fold change (FC) [7]: 42
- Activity [8]: Toxic
- Activity [10]: Toxic
- Activity [12]: 8 mmHg
- Activity [15]: Non-Toxic
- Activity [20]: Toxic
- Activity [22]: Toxic
- Activity [23]: Toxic
